ChEMBL document CHEMBL3400028, “Evaluation of Aconitum diterpenoid alkaloids as antiproliferative agents” (2015)

Assays:
Assay type in all cases: functional
A549 = test: Antiproliferative activity against human A549 cells by sulforhodamine B assay
In short: (§1)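 Cells in RPMI 1640 (25 mM HEPES, 2 mM L-glutamine, 10% heat-inactivated FBS, antibiotics) at 37 °C, 5% CO2. Seeded at 3–5 × 10³/well with graded concentrations, paclitaxel as assay control, for 72 h. TCA-fixed, stained with 0.04% SRB, dye dissolved in 10 mM Tris, A515 read. GI50 is the concentration halving absorbance versus untreated cells; three or more experiments.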

[1] = Selectivity ratio of GI50 for human KB cells to GI50 for multidrug-resistant P-gp expressing human KBVIN cells
In short: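 Ratio of GI50 in parental KB to GI50 in P-gp-overexpressing KB-VIN. […] KB-VIN cells were grown 7–10 days without vincristine before the assay.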

[2] = Antiproliferative activity against multidrug-resistant P-gp expressing human KBVIN cells by sulforhodamine B assay
In short: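 Vincristine-resistant KB subline kept in 100 nM vincristine, then grown 7–10 days without it before testing. RPMI 1640 with 10% FBS, 37 °C, 5% CO2. 3–5 × 10³ cells/well exposed 72 h to a concentration series, paclitaxel as assay control. SRB staining after TCA fixation, A515 read. GI50 is the 50% absorbance reduction versus untreated cells; three or more experiments.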

DU-145 = test: Antiproliferative activity against human DU145 cells by sulforhodamine B assay; in short: as §1
KB = test: Antiproliferative activity against human KB cells by sulforhodamine B assay; in short: as §1

Structure (SMILES)	GI50 (A549) [µM]	RatioGI50 [1]	GI50 [2] [µM]	GI50 (DU-145) [µM]	GI50 (KB) [µM]
CCN1C[C@]2(C)CC[C@H](OC)[C@@]34[C@@H]5C[C@H]6[C@H](OC)[C@@H]5[C@@]5(C[C@@H]6OC)OCO[C@@]5([C@@H](OC(=O)c5cccc(C(F)(F)F)c5)[C@H]23)[C@@H]14	10	10	10	10	10
CCN1C(=O)[C@]2(C)CC[C@H](OC)[C@@]34[C@@H]5C[C@H]6[C@H](OC)[C@@H]5[C@@]5(C[C@@H]6OC)OCO[C@@]5([C@@H](O)[C@@H]32)[C@@H]14	> 20	>20	> 20	> 20	> 20
C=C1[C@@H](O)[C@]23C[C@@H]1[C@@H](OC(=O)c1ccccc1)C[C@H]2[C@@]12C4C3C[C@@H]1[C@@](C)(CC[C@H]2O)CN4CC	> 20	>20	> 20	> 20	> 20
C=C1[C@@H](O)[C@]23C[C@@H]1[C@@H](OC(=O)c1ccc(OC)cc1)C[C@H]2[C@@]12C4C3C[C@@H]1[C@@](C)(CC[C@H]2O)CN4CC	> 20	>20	> 20	> 20	> 20
COC[C@]12CC[C@H](O)[C@]34C(NC1)[C@@](O)([C@@H](OC)[C@H]23)[C@@]1(O)C[C@H](OC)[C@H]2C[C@@H]4[C@@H]1[C@H]2OC	> 20	>20	> 20	> 20	> 20
CCN1C[C@]2(COC)CC[C@H](OC(=O)c3ccc([N+](=O)[O-])cc3)[C@]34C1[C@@](O)([C@@H](OC)[C@H]23)[C@@]1(O)C[C@H](OC)[C@H]2C[C@@H]4[C@@H]1[C@H]2OC(=O)c1ccc([N+](=O)[O-])cc1	> 20	>20	> 20	> 20	> 20
CCN1C[C@]2(COC)CC[C@H](OC(=O)c3ccc([N+](=O)[O-])cc3)[C@]34C1[C@@](O)([C@@H](OC)[C@H]23)[C@@]1(O)C[C@H](OC)[C@H]2C[C@@H]4[C@@H]1[C@H]2O	> 20	>20	> 20	> 20	> 20
CCN1C[C@]2(COC)CC[C@H](OC(=O)c3ccc(C(F)(F)F)cc3)[C@]34C1[C@@](O)([C@@H](OC)[C@H]23)[C@@]1(O)C[C@H](OC)[C@H]2C[C@@H]4[C@@H]1[C@H]2O	> 20	>20	> 20	> 20	> 20
CCN1C2OC3CCC2(COC)[C@H]2[C@H](OC)[C@]4(O)C1[C@@]32[C@@H]1C[C@H]2[C@H](O)[C@@H]1[C@]4(O)C[C@@H]2OC	> 20	>20	> 20	> 20	> 20
CCN1C[C@]2(COC)[C@H](O)C[C@H](O)[C@]34C1[C@@](O)([C@@H](O)[C@H]23)[C@@]1(O)C[C@H](OC)[C@H]2C[C@@H]4[C@@H]1[C@H]2O	> 20	>20	> 20	> 20	> 20
CCN1C[C@]2(COC(=O)c3ccccc3N)CC[C@H](OC)[C@]34C1[C@@](O)([C@@H](OC)[C@H]23)[C@@]1(O)C[C@H](OC)[C@H]2C[C@@H]4[C@@H]1[C@H]2OC(C)=O	> 20	>20	> 20	> 20	> 20
CCN1C(=O)[C@]2(COC(=O)c3ccccc3N)CC[C@H](OC)[C@]34C1[C@@](O)([C@@H](OC)[C@H]23)[C@@]1(O)C[C@H](OC)[C@H]2C[C@@H]4[C@@H]1[C@H]2OC	> 20	>20	> 20	> 20	> 20
CO[C@H]1[C@@H]2C[C@@H]3[C@H]1[C@](O)(C[C@@H]2OC)[C@@]1(O)C2NC(=O)[C@]4(COC(=O)c5ccccc5N)CC[C@H](OC)[C@@]23[C@@H]4[C@@H]1OC	> 20	>20	> 20	> 20	> 20
CO[C@H]1[C@@H]2C[C@@H]3[C@H]1[C@](O)(C[C@@H]2OC)[C@@]1(O)C2N=C[C@]4(COC(=O)c5ccccc5N)CC[C@H](OC)[C@@]23[C@@H]4[C@@H]1OC	> 20	>20	> 20	> 20	> 20
C=C1[C@H]2C[C@@]3([C@@H]1OC(C)=O)[C@@H](C[C@@H]2O)[C@@]12C4[C@@H]3C[C@@H]1[C@@](C)(CC[C@@H]2O)CN4CC	> 20	>20	> 20	> 20	> 20
C=C1[C@H]2C[C@@]3([C@@H]1OC(C)=O)[C@@H](C[C@@H]2O)[C@@]12C4[C@@H]3C[C@@H]1[C@@](C)(CC[C@@H]2O)C[N+]4([O-])CC (stereo not given in full)	> 20	>20	> 20	> 20	> 20
C=C1[C@H]2C[C@@]3([C@@H]1OC(C)=O)[C@@H](C[C@@H]2OC(C)=O)[C@@]12C4[C@@H]3C[C@@H]1[C@@](C)(CC[C@@H]2O)CN4CC	> 20	>20	> 20	> 20	> 20
C=C1[C@H]2C[C@@]3([C@@H]1O)[C@@H](C[C@@H]2O)[C@@]12C4[C@@H]3C[C@@H]1[C@@](C)(CC[C@@H]2OC(C)=O)CN4CC	> 20	>20	> 20	> 20	> 20
C=C1[C@H]2C[C@@]3([C@@H]1OC(C)=O)[C@@H](C[C@@H]2OC(=O)c1ccccc1)[C@@]12C4[C@@H]3C[C@@H]1[C@@](C)(CC[C@@H]2O)CN4CC	> 20	>20	> 20	> 20	> 20
C=C1[C@H]2C[C@@]3([C@@H]1OC(=O)c1ccccc1)[C@@H](C[C@@H]2OC(=O)c1ccccc1)[C@@]12C4[C@@H]3C[C@@H]1[C@@](C)(CC[C@@H]2OC(=O)c1ccccc1)CN4CC	> 20	>20	> 20	> 20	> 20
C=C1[C@H]2C[C@@]3([C@@H]1OC(=O)c1ccccc1)[C@@H](C[C@@H]2OC(=O)c1ccccc1)[C@@]12C4[C@@H]3C[C@@H]1[C@@](C)(CC[C@@H]2O)CN4CC	> 20	>20	> 20	> 20	> 20
C=C1[C@H]2C[C@@]3(C4C[C@@H]5C6(C)CCC7O[C@H]6N(CC)C4C75[C@@H]3C[C@@H]2O)[C@@H]1O	> 20	>20	> 20	> 20	> 20
C=C1[C@H]2C[C@@]3(C4C[C@@H]5C6(C)CCC7O[C@H]6N(CC)C4C75[C@@H]3C[C@@H]2OC(C)=O)[C@@H]1OC(C)=O	> 20	>20	> 20	> 20	> 20
C=C1[C@H]2C[C@@H]3C4N5C[C@]6(C)CCC[C@@]47[C@@H]6[C@@H]5C[C@]3([C@@H]1OC(C)=O)[C@H]7[C@H]2O	> 20	>20	> 20	> 20	> 20
C=C1[C@H]2C[C@@H]3C4N5C[C@]6(C)CCC[C@@]47[C@@H]6[C@@H]5C[C@]3([C@@H]1OC(C)=O)[C@H]7[C@H]2OC(C)=O	> 20	>20	> 20	> 20	> 20
C=C1[C@H]2C[C@@H]3C4N5C[C@]6(C)CCC[C@@]47[C@@H]6[C@@H]5C[C@]3([C@@H]1O)[C@H]7[C@H]2OC(=O)c1ccccc1	> 20	>20	> 20	> 20	> 20
CCN1C[C@]2(COC)CC[C@H](OC)[C@]34C1[C@@](O)([C@@H](OC)[C@H]23)[C@@]1(O)C[C@H](OC)[C@H]2C[C@@H]4[C@@H]1[C@H]2OC(C)=O	> 20	>20	> 20	> 20	> 20
C=C1[C@@H](O)[C@]23C[C@@H]1[C@@H](OC(=O)c1ccc(OC)c(OC)c1)C[C@H]2[C@@]12C4C3C[C@@H]1[C@@](C)(CC[C@H]2O)CN4CC	> 20	>20	> 20	> 20	> 20
C=C1[C@@H](OC(C)=O)[C@]23C[C@@H]1[C@@H](OC(C)=O)C[C@H]2[C@@]12C4C3C[C@@H]1[C@@](C)(CC[C@H]2OC(C)=O)CN4CC	> 20	>20	> 20	> 20	> 20
